In general, Kd refers to the constant that tells how readily two partners part at equilibrium. Higher therefore signals weaker binding.

The species named for assay [1] is Homo sapiens. As to the kind of experiment: Induction of tetramer formation in human telomeric repeat 2HTR G-rich ssDNA.
Assay [2] can be described thus: Binding affinity to 32 base containing human telomeric repeat G-rich ssDNA by fluorescence quenching assay. Summed up: (§1)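 Ligand held at fixed 34–168 nM in 10 mM Tris–HCl (pH 8.0) with 100 mM KCl and 1 mM EDTA, then titrated with G-rich strand, C-rich complement, or duplex made by mixing both. Each addition mixed 2 min at 25 °C. Excitation 450 nm; quenching at 545 nm read. Kd fitted by nonlinear least squares to non-interacting-site mass-action model; triplicate titrations, mean ± SD.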

Assay [3] is filed under the species Homo sapiens. As to the kind of experiment: Induction of dimer formation in human telomeric repeat 2HTR G-rich ssDNA.
Assay [4] in a line: Binding affinity to 32 base containing complementary human telomeric repeat C-rich ssDNA by fluorescence quenching assay. Summed up: as §1
The species entered for assay [5] is Homo sapiens. The assay can be described thus: Induction of dimer formation in human nuclease hypersensitive region of c-MYC gene NHE-27 G-rich ssDNA.
Assay [6] is described as follows: Binding affinity to complementary nuclease hypersensitive region of c-MYC gene NHE-27 by fluorescence quenching assay. Set-up: species or system Homo sapiens. Summed up:
as §1

Assay [7] in a line: Binding affinity to human nuclease hypersensitive region of c-MYC gene NHE-27 by fluorescence quenching assay. Summed up: as §1
Assay [8] in a line: Binding affinity to human double stranded nuclease hypersensitive region of c-MYC gene NHE-27 by fluorescence quenching assay. Summed up: as §1
The species entered for assay [9] is Homo sapiens. The assay can be described thus: Induction of tetramer formation in human nuclease hypersensitive region of c-MYC gene NHE-27 G-rich ssDNA.
Assay [10] can be described thus: Binding affinity to double stranded human telomeric repeat by fluorescence quenching assay. Summed up:
as §1

Active and inactive are the calls of the source. The calls are words filed in the database; no cut-off is given here. A value given as a limit tells only on which side of the number the result lay.

Consider `COCCOCCOCC(COCCOCCOC)N1C(=O)c2ccc3c4ccc5c6c(ccc(c7ccc(c2c37)C1=O)c64)C(=O)N(C(COCCOCCOC)COCCOCCOC)C5=O`, for which the outcome in [1], in [3], in assay [5] and in assay [9] was inactive. The Kd in [2] was greater than 20000 nM; in assay [4], greater than 20000 nM; in assay [6], greater than 20000 nM; in assay [7] it was 980 nM; in assay [8], 14800 nM; in assay [10] it was greater than 20000 nM.
For the compound `O=C1c2ccc3c4ccc5c6c(ccc(c7ccc(c2c37)C(=O)N1CCN1CCCCC1)c64)C(=O)N(CCN1CCCCC1)C5=O`, the result in assay [1], in [3], in assay [5] and in assay [9] was Active. For the same compound, the Kd in [2] worked out at 3.4 nM; in [4], 10 nM; in assay [7] it was 5.5 nM; in [8], 6.6 nM; in assay [10], 30 nM.

Values taken from ChEMBL document CHEMBL1144537, “Synthesis of a non-cationic, water-soluble perylenetetracarboxylic diimide and its interactions with G-quadruplex-forming DNA” (Bioorg Med Chem, 2007).
